Compounds with a hit are over-represented: about 1.3% of the library has one in this group of screens.
NR2E3 ag-1 – activates human photoreceptor nuclear receptor NR2E3 | Q9Y5X4 | GST-NR2E3/biotin-RetCOR TR-FRET, 1536-well | inhibition of corepressor binding, % at 4.78 µM | 320,000 tested, 0.12% active | AID 2300;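 active means percent inhibition above the cutoff of mean plus 3 SD of all tested compounds, set per screening campaign, cut at about 20% in these data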;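 further: 0% = DMSO wells and 100% = biotin wells as full block of FRET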
Target sequence (Q9Y5X4 whole entry, looked up): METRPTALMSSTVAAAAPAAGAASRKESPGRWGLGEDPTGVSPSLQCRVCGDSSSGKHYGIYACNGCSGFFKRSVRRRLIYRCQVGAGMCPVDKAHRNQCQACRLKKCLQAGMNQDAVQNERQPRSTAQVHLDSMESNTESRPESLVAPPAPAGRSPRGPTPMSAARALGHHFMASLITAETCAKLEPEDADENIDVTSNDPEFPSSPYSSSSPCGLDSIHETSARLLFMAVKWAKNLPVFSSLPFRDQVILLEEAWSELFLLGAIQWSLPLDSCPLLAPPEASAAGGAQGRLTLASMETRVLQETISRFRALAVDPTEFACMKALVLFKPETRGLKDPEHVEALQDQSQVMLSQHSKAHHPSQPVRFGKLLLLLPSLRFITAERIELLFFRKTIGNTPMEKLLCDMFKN
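System: GST-tagged NR2E3 plus biotinylated RetCOR corepressor; Amount: 1.35 nM GST-tagged NR2E3 final; Dosing: single nominal compound dose of 4.8 µM; Schedule: 5 h incubation at 4 °C; Technique: TR-FRET with europium anti-GST and streptavidin-D2, 340 nm excitation; Controls: biotin wells as high control, 0.6% DMSO wells as low control.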
PP5 inh – PP5 (human) phosphatase inhibition; purified PP5c, OMFP substrate fluorescence; 320,000 tested, 0.18% active; P53041; inhibition, % at 6.7 µM;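 active means inhibition above the campaign's mean inhibition across all tested compounds plus 3 SD, cut at about 9.5% in these data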;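 further: 0% = DMSO only and 100% = 100 µM cantharidin control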
NR2E3 ag-2 – activates human NR2E3 receptor | Q9Y5X4 | CHO-S Gal4-NCOR/VP16-NR2E3 two-hybrid, luciferase | inhibition of corepressor binding, % at 3.98 µM | 360,000 tested, 0.35% active;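 active means inhibition above the mean of all tested compounds plus 3 SD, cut at about 70% in these data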;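 further: 0% = DMSO with NR2E3 transfected cells and 100% = cells lacking NR2E3 construct; higher means lower luciferase signal from less NR2E3 corepressor binding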
PP1 inh – blocks human PP1-alpha phosphatase, a PP5 counter-screen | P62136 | purified PP1alpha, OMFP fluorescence | inhibition, % at 6.7 µM | 320,000 tested, 0.9% active | AID 2235;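 active means inhibition above the mean inhibition of all tested compounds plus 3 SD, computed separately for each screening campaign, cut at about 15% in these data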
PP1 confirm – human PP1 phosphatase inhibition, confirmation; AID 2358; shares compounds with PP1 inh; purified PP1alpha, OMFP substrate fluorescence; inhibition, % at 6.7 µM; 1,900 tested, 52% active;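 active means mean PP1 inhibition above a set limit taken from the earlier primary screen, cut at about 15% in these data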
PP5 inh counter – PP5 phosphatase inhibition, counter-screen for PP1 inhibitors. shares compounds with PP1 inh. purified PP5c, OMFP fluorescence. inhibition, % at 6.7 µM. 1,900 tested, 4% active. AID 2360;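 active means mean PP5 inhibition over triplicate wells above about 9.5% taken from the earlier PP1 screen, limit read from the data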
Active calls of the source: *; . = no result given.

SMILES	NR2E3 ag-1	PP5 inh	NR2E3 ag-2	PP1 inh	PP1 confirm	PP5 inh counter
COc1cccc(N2CC(NS(=O)(=O)c3cccnc3)CC2=O)c1 (centres undefined)	0.9	-1.3	17.5	-4.2	.	.
Cc1c(CCOC(=O)CC23CC4CC(CC(C4)C2)C3)sc[n+]1CC(=O)c1ccccc1	2.3	-1.7	-2.1	25.7*	-5.5	-1.2
N#Cc1ccc(-c2ccc(OCC(=O)Nc3cccnc3)cc2)cc1	.	.	-20.1	.	.	.
N#Cc1ccccc1NC(=O)CSc1nnc(-c2ccncc2)o1	-2.1	2.7	5.6	33.1*	-2.5	-2.1
O=c1c2c(-c3ccco3)csc2nc(SCc2cn3cccnc3n2)n1-c1ccccc1	3.8	2.1	-38.4	28.9*	20.9*	0.4
COc1cc(NC(=O)COc2ccc(-n3ccnc3)cc2)cc(OC)c1	0.8	2.2	-0.2	-6.8	.	.
CCC(=O)N(CCc1ccc(S(N)(=O)=O)cc1)C1CC(=O)N(c2ccc(OC)cc2)C1=O (centres undefined)	3.5	-0.7	-32.6	-5.2	.	.
O=C(O)c1cc(-c2cc3ccccc3o2)nn1-c1ccccc1	2.2	2.4	-3.5	45.4*	45.4*	-2.0
COc1ccc(S(=O)(=O)NCc2cccnc2)cc1NC(=O)c1ccc(Cl)cc1	-6.4	2.4	20.2	-3.5	.	.
S=c1[nH]nc(-c2cccnc2)n1-c1ccc2c(c1)OCCO2	1.9	-0.5	-27.9	51.7*	-1.6	-3.8
CC1Cc2ccccc2N1C(=O)Cn1cc(C(F)(F)F)ccc1=O (centres undefined)	.	.	20.2	.	.	.
CCc1ccc2c(c1)C(NC(C)=O)C(=O)N2CCN1CCOCC1 (centres undefined)	-2.6	3.6	-5.0	40.6*	36.3*	-4.4
COc1ccc(C(=O)Nc2ccc(N3CCCC3)cc2)cc1	4.2	4.7	-13.9	28.6*	-7.1	-5.0
COC(=O)[C@@]12OC[C@]34[C@H]([C@@H](O)[C@@H]1O)[C@@]1(C)C(=O)C(O[C@@H]5OC(CO)[C@@H](O)[C@@H](O)[C@@H]5O)=C[C@@H](C)[C@@H]1C[C@H]3OC(=O)[C@H](OC(=O)/C=C(\C)C(C)(C)OC(C)=O)[C@@H]24 (some centres undefined)	-1.6	1.2	.	-0.5	.	.
CCc1ccc(S(=O)(=O)/N=C2\C=C(NS(=O)(=O)c3ccccc3)C(=O)c3ccccc32)cc1	.	.	20.9	.	.	.
CC(C)C(=O)NC(c1cccs1)c1cc([N+](=O)[O-])c2cccnc2c1O (centres undefined)	-2.2	1.0	6.2	25.9*	16.5*	7.8
Cc1cc(C)c(NS(=O)(=O)c2cccc3cccnc23)c(C)c1	1.6	2.8	6.0	0.4	.	.
COc1cc(NC(=O)COc2ccccc2[N+](=O)[O-])ccc1NC(=O)c1ccco1	2.5	-1.8	-4.0	19.8*	19.2*	-2.7
O=C(CN1CCCN(Cc2ccc(F)cc2Cl)C1=O)NC1CCCCCC1	1.5	0.1	-12.4	42.9*	-5.2	-5.2
O=C(Nc1cccc(Cl)c1)c1csc([C@@H]2C[C@H](O)[C@@H](CO)O2)n1	.	.	-3.4	.	.	.
CC(=O)C(=Cc1ccc(-c2ccccc2)cc1)C(=O)c1ccccc1	.	.	22.2	.	.	.
Cc1ccc(S(=O)(=O)c2nnn3c2nc(NC2CCN(Cc4ccccc4)CC2)c2ccccc23)cc1C	-0.4	3.9	-12.3	21.4*	9.1	4.4
C[C@@H]1CN([C@@H](C)CO)C(=O)c2cc(N(C)C)ccc2O[C@@H](C)CCCCO[C@@H]1CN(C)Cc1ccc2c(c1)OCO2	.	.	-17.2	.	.	.
Nc1ccc(C(=O)Nc2ccc(Nc3ccncc3)cc2)c([N+](=O)[O-])c1	.	.	-12.9	.	.	.
COc1ccc(-c2coc3c(CN4CCCCC4)c(O)c(CN4CCCCC4)c(O)c3c2=O)cc1	4.6	4.0	.	29.0*	-8.9	-7.7
SMILES	NR2E3 ag-1	PP5 inh	NR2E3 ag-2	PP1 inh	PP1 confirm	PP5 inh counter
CC(Oc1cccc(Cl)c1)C(=O)Nc1nc(-c2ccccn2)cs1 (centres undefined)	-1.4	7.1	21.8	29.6*	35.5*	2.1
COCCN1C[C@@H](CO)O[C@@H](n2cnc3c(NCCN(C)C)ncnc32)C1	.	.	-4.5	.	.	.
Cc1ccc(N(Cc2ccccc2)C(=O)c2cc(S(=O)(=O)N3CCOCC3)ccc2F)cc1	-0.7	0.1	-15.7	-0.5	.	.
COc1ccccc1-c1nnc(NC(=O)c2ccc(S(=O)(=O)N3CCOCC3)cc2)o1	2.8	5.4	-2.7	2.8	.	.
CN1CCN(S(=O)(=O)c2cccc(C(=O)Oc3cccc(Br)c3)c2)CC1	0.6	-1.9	2.2	-5.1	.	.
COc1ccccc1CCCNC(=O)C1CCC(=O)N(CCCN2CCCC2=O)C1 (centres undefined)	0.1	0.0	-10.2	-2.5	.	.

Assay outcomes: PubChem BioAssay, The Scripps Research Institute Molecular Screening Center
